Test system: U2OS
Test: Multiplex assay against U2OS
Type: toxicity, cell-based
Conditions: human
How it was run: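 On a CQ1 microscope at 37°C and 5% CO2, live cells were imaged after compound addition. They had been stained at seeding with Hoechst33342, BioTracker Green Microtubule Cytoskeleton Dye, MitoTracker Red and Annexin V Alexa Fluor 680. CellPathfinder machine-learning gating assigned cells to Hoechst high-intensity objects or normal cells, normal cells to healthy, pyknosed or fragmented nuclei, and pyknosed cells to mitotic or apoptotic. Tubulin, mitochondrial-mass and membrane-permeability phenotypes are per cents of healthy-nucleus cells.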

[1] = 12 h, 1 µM, compound concentration 1 uM, replicate 1
[2] = 12 h, 1 µM, compound concentration 1 uM, replicate 2
[3] = 12 h, 10 µM, compound concentration 10 uM, replicate 1
[4] = 12 h, 10 µM, compound concentration 10 uM, replicate 2
[5] = 24 h, 1 µM, compound concentration 1 uM, replicate 1
[6] = 24 h, 1 µM, compound concentration 1 uM, replicate 2
[7] = 24 h, 10 µM, compound concentration 10 uM, replicate 1
[8] = 24 h, 10 µM, compound concentration 10 uM, replicate 2

O=c1[nH]c2ccccc2n1C1CCN(Cc2ccc(-c3[nH]c4cc5ncnc5cc4nc3-c3ccccc3)cc2)CC1
Population Apoptotic (%) [1]: 44% | Population Fragmented Nuclei (%) [1]: 6% | Population Healthy Nuclei (%) [1]: 87% | Population Hoechst High Intensity Objects (%) [1]: 5% | Population Membrane Permeable-Phenotype (%) [1]: 37% | Population Mitochondria Different-Phenotype (%) [1]: 11% | Population Mitotic Cells (%) [1]: 55% | Population Normal (%) [1]: 94% | Population Pyknosed Nuclei (%) [1]: 5% | Population Tubulin-Different-Phenotype (%) [1]: 24% | Total Cell Count [1]: 162 | Population Apoptotic (%) [2]: 37% | Population Fragmented Nuclei (%) [2]: 7% | Population Healthy Nuclei (%) [2]: 85% | Population Hoechst High Intensity Objects (%) [2]: 8% | Population Membrane Permeable-Phenotype (%) [2]: 25% | Population Mitochondria Different-Phenotype (%) [2]: 16% | Population Mitotic Cells (%) [2]: 62% | Population Normal (%) [2]: 91% | Population Pyknosed Nuclei (%) [2]: 7% | Population Tubulin-Different-Phenotype (%) [2]: 23% | Total Cell Count [2]: 124 | Population Apoptotic (%) [3]: 30% | Population Fragmented Nuclei (%) [3]: 19% | Population Healthy Nuclei (%) [3]: 66% | Population Hoechst High Intensity Objects (%) [3]: 4% | Population Membrane Permeable-Phenotype (%) [3]: 29% | Population Mitochondria Different-Phenotype (%) [3]: 61% | Population Mitotic Cells (%) [3]: 69% | Population Normal (%) [3]: 95% | Population Pyknosed Nuclei (%) [3]: 13% | Population Tubulin-Different-Phenotype (%) [3]: 100% | Total Cell Count [3]: 173 | Population Apoptotic (%) [4]: 46% | Population Fragmented Nuclei (%) [4]: 38% | Population Healthy Nuclei (%) [4]: 51% | Population Hoechst High Intensity Objects (%) [4]: 7% | Population Membrane Permeable-Phenotype (%) [4]: 54% | Population Mitochondria Different-Phenotype (%) [4]: 75% | Population Mitotic Cells (%) [4]: 53% | Population Normal (%) [4]: 92% | Population Pyknosed Nuclei (%) [4]: 9% | Total Cell Count [4]: 142 | Population Apoptotic (%) [5]: 42% | Population Fragmented Nuclei (%) [5]: 7% | Population Healthy Nuclei (%) [5]: 83% | Population Hoechst High Intensity Objects (%) [5]: 5% | Population Membrane Permeable-Phenotype (%) [5]: 31% | Population Mitochondria Different-Phenotype (%) [5]: 12% | Population Mitotic Cells (%) [5]: 57% | Population Normal (%) [5]: 94% | Population Pyknosed Nuclei (%) [5]: 9% | Population Tubulin-Different-Phenotype (%) [5]: 16% | Total Cell Count [5]: 211 | Population Apoptotic (%) [6]: 41% | Population Healthy Nuclei (%) [6]: 81% | Population Hoechst High Intensity Objects (%) [6]: 3% | Population Membrane Permeable-Phenotype (%) [6]: 14% | Population Mitochondria Different-Phenotype (%) [6]: 15% | Population Mitotic Cells (%) [6]: 58% | Population Normal (%) [6]: 96% | Population Pyknosed Nuclei (%) [6]: 11% | Total Cell Count [6]: 157 | Population Apoptotic (%) [7]: 55% | Population Fragmented Nuclei (%) [7]: 19% | Population Healthy Nuclei (%) [7]: 50% | Population Hoechst High Intensity Objects (%) [7]: 6% | Population Membrane Permeable-Phenotype (%) [7]: 53% | Population Mitochondria Different-Phenotype (%) [7]: 91% | Population Mitotic Cells (%) [7]: 44% | Population Normal (%) [7]: 93% | Population Pyknosed Nuclei (%) [7]: 30% | Total Cell Count [7]: 174 | Population Apoptotic (%) [8]: 80% | Population Fragmented Nuclei (%) [8]: 28% | Population Healthy Nuclei (%) [8]: 38% | Population Hoechst High Intensity Objects (%) [8]: 14% | Population Membrane Permeable-Phenotype (%) [8]: 72% | Population Mitochondria Different-Phenotype (%) [8]: 88% | Population Mitotic Cells (%) [8]: 19% | Population Normal (%) [8]: 85% | Population Pyknosed Nuclei (%) [8]: 32% | Population Tubulin-Different-Phenotype (%) [8]: 100% | Total Cell Count [8]: 130

From ChEMBL document CHEMBL4689842, “EUbOPEN Chemogenomics Library wave 1” (2021)
